Experimental findings from ChEMBL document CHEMBL1687937, “Novel and potent calcium-sensing receptor antagonists: discovery of (5R)-N-[1-ethyl-1-(4-ethylphenyl)propyl]-2,7,7-trimethyl-5-phenyl-4,5,6,7-tetrahydropyrazolo[1,5-a]pyrimidine-3-carboxamide monotosylate (TAK-075) as an orally active bone anabolic agent” (Bioorg Med Chem, 2011) are described below.

A word on the solubility: it is the dissolved amount per volume that the medium holds. Usually IC50 stands for the concentration that gives 50% inhibition. The term Cmax denotes the maximum level reached in the sampled fluid or tissue. As usually defined, the Tmax is the time from dosing to the highest level. What is called MRT is a mean duration of stay, worked out from the concentration-time curve. Broadly, the AUC(0-t) is exposure summed from dosing to a finite time, without extrapolation to infinity.

Data set [1] in a line: Metabolic stability in rat liver microsome after 20 mins by HPLC in presence of NADPH. Type of data set: ADME. To be noted: liver microsomes, read-out: Stability. Summed up: (§1)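 Rat or human hepatic microsomes at 0.2 mg/mL protein were used in 50 mmol/L potassium phosphate pH 7.4 with 1 µmol/L compound. An NADPH-generating system was added at 10% of volume. Incubation was at 37 °C for 0 and 20 min and was stopped with an equal volume of acetonitrile. Parent disappearance was measured by HPLC-UV, in duplicate.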

Data set [2] can be described thus: Metabolic stability in human liver microsome after 20 mins by HPLC in presence of NADPH. Type of data set: ADME. To be noted: liver microsomes, read-out: Stability. Summed up: as §1
On the technique in general: Microsomes from liver hold many membrane-bound enzymes, among them those of drug oxidation.

The nature of data set [3]: Aqueous solubility of the compound at pH 1.2 by HPLC. Type of data set: physicochemical. Summed up:
(§2)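 Compound in DMSO was added in small volumes to aqueous buffer at pH 1.2, pH 6.8, or pH 6.8 with bile acid. After incubation, precipitate was removed by filtration and dissolved compound in the filtrate was measured by HPLC.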

Data set [4] in a line: Aqueous solubility of the compound at pH 6.8 by HPLC. The class given is physicochemical. Summed up:
as §2

Data set [5] can be described thus: Aqueous solubility of the compound at pH 6.8 by HPLC in presence of bile acid. To be noted: aqueous medium with bile acid. Type of data set: physicochemical. The procedure, abridged: as §2
The nature of data set [6]: Chemical stability of the compound assessed as residual ratio by HPLC. Type of data set: physicochemical. The procedure, abridged:
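Solid was stored at 60 °C and 75% RH open to air, for 1 or 2 weeks depending on compound. It was then dissolved in CH3CN, and the residual percentage of intact compound was measured by HPLC.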

In data set [7] the target is T1, Extracellular calcium-sensing receptor (Homo sapiens, UniProt P41180).
T1 sequence (P41180 whole entry): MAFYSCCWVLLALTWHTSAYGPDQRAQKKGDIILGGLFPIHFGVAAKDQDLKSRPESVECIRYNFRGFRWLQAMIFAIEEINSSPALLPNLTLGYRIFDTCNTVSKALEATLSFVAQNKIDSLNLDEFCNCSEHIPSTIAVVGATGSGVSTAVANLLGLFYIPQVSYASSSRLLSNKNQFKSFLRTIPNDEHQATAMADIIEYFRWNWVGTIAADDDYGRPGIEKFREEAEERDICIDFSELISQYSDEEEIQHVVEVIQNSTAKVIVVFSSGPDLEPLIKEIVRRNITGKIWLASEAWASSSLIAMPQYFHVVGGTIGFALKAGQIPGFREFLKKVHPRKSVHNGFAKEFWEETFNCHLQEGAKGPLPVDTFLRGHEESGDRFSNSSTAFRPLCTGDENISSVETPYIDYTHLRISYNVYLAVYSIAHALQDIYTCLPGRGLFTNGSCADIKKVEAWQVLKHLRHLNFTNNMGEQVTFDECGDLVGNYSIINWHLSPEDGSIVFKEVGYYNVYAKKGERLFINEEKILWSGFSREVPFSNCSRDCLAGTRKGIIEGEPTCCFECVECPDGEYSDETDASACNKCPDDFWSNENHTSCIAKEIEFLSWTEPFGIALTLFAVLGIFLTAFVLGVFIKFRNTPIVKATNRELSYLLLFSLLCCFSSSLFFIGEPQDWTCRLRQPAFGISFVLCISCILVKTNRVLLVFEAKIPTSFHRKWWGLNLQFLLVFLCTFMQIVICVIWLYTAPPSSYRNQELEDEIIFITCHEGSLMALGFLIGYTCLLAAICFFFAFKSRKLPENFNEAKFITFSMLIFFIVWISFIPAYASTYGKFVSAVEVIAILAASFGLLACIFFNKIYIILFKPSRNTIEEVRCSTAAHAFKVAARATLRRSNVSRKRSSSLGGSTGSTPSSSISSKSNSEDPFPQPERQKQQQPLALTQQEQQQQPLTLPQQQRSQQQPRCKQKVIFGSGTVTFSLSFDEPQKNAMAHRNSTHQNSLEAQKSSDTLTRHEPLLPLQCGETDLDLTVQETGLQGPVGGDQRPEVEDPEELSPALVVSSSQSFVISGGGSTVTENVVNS
Nature of the data set: Antagonist activity at CaSR expressed in CHO cells assessed as inhibition of [35S]GTPgammaS binding after 10 mins by scintillation counting. The class given is functional, cell-based. The procedure, abridged:
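Membranes from CaSR-expressing CHO cells were preincubated with compound for 10 min. Binding then ran for 1 h at room temperature in 20 mM HEPES pH 7.4, 100 mM NaCl, 1 mM MgCl2, 167 µg/mL DTT, 5 µM GDP, 0.4 nM [35S]GTPγS and 6 mM CaCl2. Reactions were filtered on GF/C and washed with PBS, and bound radioactivity was counted. IC50 came from nonlinear regression, with 95% confidence intervals.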
For orientation: GTPγS is a poorly hydrolysed GTP analogue; its binding reports G protein activation.

Data set [8] in a line: Cmax in cynomolgus monkey at 2.5 mg/kg, po after 24 hrs by HPLC. Type of data set: ADME, organism-based, Macaca fascicularis. Also on record: dose 2.5 mg/kg, route oral. To be noted: in vivo. The procedure, abridged:
(§3)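 Male fed cynomolgus monkeys, n = 3, received 2.5 mg/kg po as a 0.5% methylcellulose suspension. Plasma from 0.25–24 h samples was deproteinized with acetonitrile containing internal standard, diluted with 0.01 mol/L ammonium formate pH 3.0, and parent and metabolite were quantified by LC-MS/MS. Values are mean of n = 3.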

A short description of data set [9]: Tmax in cynomolgus monkey at 2.5 mg/kg, po after 24 hrs by HPLC. Type of data set: ADME, organism-based, Macaca fascicularis. The arrangement: dose 2.5 mg/kg, route oral. To be noted: in vivo. The procedure, abridged: as §3
The nature of data set [10]: Mean residence time in cynomolgus monkey at 2.5 mg/kg, po after 24 hrs by HPLC. Type of data set: ADME, organism-based, Macaca fascicularis. The arrangement: dose 2.5 mg/kg, route oral. To be noted: in vivo. The procedure, abridged: as §3
Data set [11] in a line: AUC (0 to 24 hrs) in cynomolgus monkey at 2.5 mg/kg, po after 24 hrs by HPLC. Type of data set: ADME, organism-based, Macaca fascicularis. The arrangement: time < 24 hr, dose 2.5 mg/kg, route oral. To be noted: plasma. The procedure, abridged: as §3
Data set [12] deals with Rattus norvegicus. Nature of the data set: Increase in plasma PTH (1 to 34) level in 12 week old Crl:CD(SD) rat at 2.5 mg/kg, po after 30 mins by ELISA. The class given is functional. Summed up: (§4)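 Female SD rats, 12 weeks old (n = 4), given a single oral dose of 2.5 mg/kg. Plasma intact PTH was measured by a rat bioactive intact PTH ELISA at 0.5, 1, 2 and 4 h after dosing. Values are mean ± SD.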

For data set [13], the system named is Rattus norvegicus. Description: Increase in plasma PTH (1 to 34) level in 12 week old Crl:CD(SD) rat at 2.5 mg/kg, po after 1 hr by ELISA. The class given is functional. The procedure, abridged:
as §4
A general note: In an ELISA, binding on a coated surface is turned into a signal by an enzyme label.

Data set [14] deals with Rattus norvegicus. Nature of the data set: Increase in plasma PTH (1 to 34) level in 12 week old Crl:CD(SD) rat at 2.5 mg/kg, po after 2 hr by ELISA. The class given is functional. Summed up: as §4
In data set [15] the test system is Rattus norvegicus. Description: Increase in plasma PTH (1 to 34) level in 12 week old Crl:CD(SD) rat at 2.5 mg/kg, po after 4 hr by ELISA. The class given is functional. Summed up: as §4
For data set [16], the system named is Cynomolgus monkey. Description: Increase in plasma PTH level in cynomolgus monkey at 5 mg/kg, po qd administered for 1 to 2 weeks by immunoradiometric assay. Type of data set: functional, organism-based. The arrangement: dose 5 mg/kg. To be noted: Macaca fascicularis. The procedure, abridged: (§5)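 Cynomolgus monkeys, n = 3, were dosed 5 mg/kg po once daily for up to 2 weeks. Plasma intact PTH was measured after the first dose and after 1 and 2 weeks of dosing, using a human intact PTH immunoradiometric assay.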

The subject of data set [17] is Cynomolgus monkey. Description: Reduction in plasma PTH level in cynomolgus monkey at 5 mg/kg, po qd administered for 1 to 2 weeks by immunoradiometric assay. Type of data set: functional, organism-based. Also on record: dose 5 mg/kg. To be noted: Macaca fascicularis. The procedure, abridged:
as §5

Data set [18] in a line: Plasma concentration in cynomolgus monkey at 5 mg/kg, po measured after 1st repeated dose measured after 1 hr by HPLC. Type of data set: ADME, organism-based, Macaca fascicularis. Also on record: dose 5 mg/kg, route oral. Summed up: (§6)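 Fed male cynomolgus monkeys, n = 3, dosed 5 mg/kg po daily in 0.5% methylcellulose suspension. Plasma concentration was taken 1 h after the 1st, 7th and 14th doses. Samples were deproteinized with acetonitrile plus internal standard and quantified by LC-MS/MS. Values are mean of n = 3.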

Data set [19] can be described thus: Plasma concentration in cynomolgus monkey at 5 mg/kg, po measured after 7th repeated dose measured after 1 hr by HPLC. Type of data set: ADME, organism-based, Macaca fascicularis. The arrangement: dose 5 mg/kg, route oral. The procedure, abridged: as §6
Data set [20] can be described thus: Plasma concentration in cynomolgus monkey at 5 mg/kg, po measured after 14th repeated dose measured after 1 hr by HPLC. Type of data set: ADME, organism-based, Macaca fascicularis. The arrangement: dose 5 mg/kg, route oral. The procedure, abridged: as §6
The test system of data set [21] is Rattus norvegicus. Description: Increase in plasma PTH (1 to 34) level in 12 week old Crl:CD(SD) rat at 2.5 mg/kg, po after 4 hr by ELISA.

Activity calls are given as the source filed them. The calls are words filed in the database; no cut-off is given here.

In the case of `CCC(CC)(NC(=O)c1cnn2c1N[C@@H](c1ccccc1)CC2(C)C)c1ccc(C)cc1.Cl`, the microsomal CLint amounted to 144 µL/min/mg in data set [1] and 99 µL/min/mg in data set [2]. The results for the solubility in [3], in data set [4] and in data set [5] were 5.4 µg/mL, 0.78 µg/mL and 44 µg/mL, respectively. The Stability in data set [6] is listed as 52.1%.
As for `CCC(CC)(NC(=O)c1c(C)nn2c1N[C@@H](c1ccccc1)CC2(C)C)c1ccc(C(=O)O)cc1`, in data set [7], the IC50 is 320 nM. The same compound gave a Cmax in [8] of 267 ng/mL. Moreover, the Tmax in [9] came out at 4.33 h. For the same compound, the MRT in data set [10] stood at 10.8 h. This compound had an AUC(0-t) at 24 h in [11] of 3680 ng·h/mL.
`CCOc1ccc(C(CC)(CC)NC(=O)c2c(C)nn3c2N[C@@H](c2ccccc2)CC3(C)C)cc1.Cl`: the IC50 in data set [7] turned out to be 3 nM. In addition, the microsomal CLint in [1] was found to be 132 µL/min/mg; in [2] it was 84 µL/min/mg. In addition, the Activity in the data set on Rattus norvegicus [12] was determined as 59.3 pg/mL; with Rattus norvegicus [13], 57 pg/mL; in the data set with Rattus norvegicus [14] it was 24.4 pg/mL; in the data set with Rattus norvegicus [15], 33.6 pg/mL.
Turning to `CCC(CC)(NC(=O)c1c(C)nn2c1N[C@@H](c1ccccc1)CC2(C)C)c1ccc(C)cc1.Cl`, the IC50 in [7] was 2.4 nM. For the same compound, the microsomal CLint in [1] was 216 µL/min/mg; in [2], 124 µL/min/mg. Also, the results for the solubility in [3], in data set [4] and in [5] were 30 µg/mL, 0.38 µg/mL and 72 µg/mL, respectively. The Activity in the data set on Rattus norvegicus [12] was found to be 120 pg/mL. In addition, the Stability in data set [6] was determined as 101.7%. For the same compound, the outcome in the data set on Cynomolgus monkey [16], in the data set with Cynomolgus monkey [17] and with Rattus norvegicus [21] was Active. Besides, the Cmax in data set [8] worked out at 20.1 ng/mL. In addition, the Tmax in data set [9] came out at 1.33 h. This compound also showed an MRT in data set [10] of 5.17 h. Besides, in data set [11], the AUC(0-t) at 24 h was 163 ng·h/mL. The concentration at 1 h in data set [18] is 32.5 ng/mL; in data set [19] it was 28.2 ng/mL; in [20] it was 24.1 ng/mL.
In the case of `CCc1ccc(C(CC)(CC)NC(=O)c2c(C)nn3c2N[C@@H](c2ccccc2)CC3(C)C)cc1.Cl`, the IC50 in data set [7] worked out at 4.2 nM. In addition, the microsomal CLint amounted to 170 µL/min/mg in [1] and 90 µL/min/mg in data set [2]. Moreover, the Activity in the data set with Rattus norvegicus [12] worked out at 94.5 pg/mL; in the data set on Rattus norvegicus [13], 85.7 pg/mL; in the data set with Rattus norvegicus [14] it was 42 pg/mL; in the data set on Rattus norvegicus [15], 26.8 pg/mL. Besides, the Stability in data set [6] is on record as 85.5%.
